Assay results taken from ChEMBL document CHEMBL1133111, “Structure-based discovery of small molecule inhibitors targeted to protein tyrosine phosphatase 1B” (J Med Chem, 2000).
Values joined by “and” are separate entries in the source; they are usually repeats but may differ in a detail not shown here. Equal entries are not always repeated.

Legend:
[1] = molecular target: Receptor-type tyrosine-protein phosphatase F (Rattus norvegicus) (UniProt Q64604); assay: (§1) Inhibitory activity against rat recombinant leukocyte-common antigen-related molecule (LAR)
Chain of Receptor-type tyrosine-protein phosphatase F (Rattus norvegicus) (Q64604 whole entry, the tested form may be a part): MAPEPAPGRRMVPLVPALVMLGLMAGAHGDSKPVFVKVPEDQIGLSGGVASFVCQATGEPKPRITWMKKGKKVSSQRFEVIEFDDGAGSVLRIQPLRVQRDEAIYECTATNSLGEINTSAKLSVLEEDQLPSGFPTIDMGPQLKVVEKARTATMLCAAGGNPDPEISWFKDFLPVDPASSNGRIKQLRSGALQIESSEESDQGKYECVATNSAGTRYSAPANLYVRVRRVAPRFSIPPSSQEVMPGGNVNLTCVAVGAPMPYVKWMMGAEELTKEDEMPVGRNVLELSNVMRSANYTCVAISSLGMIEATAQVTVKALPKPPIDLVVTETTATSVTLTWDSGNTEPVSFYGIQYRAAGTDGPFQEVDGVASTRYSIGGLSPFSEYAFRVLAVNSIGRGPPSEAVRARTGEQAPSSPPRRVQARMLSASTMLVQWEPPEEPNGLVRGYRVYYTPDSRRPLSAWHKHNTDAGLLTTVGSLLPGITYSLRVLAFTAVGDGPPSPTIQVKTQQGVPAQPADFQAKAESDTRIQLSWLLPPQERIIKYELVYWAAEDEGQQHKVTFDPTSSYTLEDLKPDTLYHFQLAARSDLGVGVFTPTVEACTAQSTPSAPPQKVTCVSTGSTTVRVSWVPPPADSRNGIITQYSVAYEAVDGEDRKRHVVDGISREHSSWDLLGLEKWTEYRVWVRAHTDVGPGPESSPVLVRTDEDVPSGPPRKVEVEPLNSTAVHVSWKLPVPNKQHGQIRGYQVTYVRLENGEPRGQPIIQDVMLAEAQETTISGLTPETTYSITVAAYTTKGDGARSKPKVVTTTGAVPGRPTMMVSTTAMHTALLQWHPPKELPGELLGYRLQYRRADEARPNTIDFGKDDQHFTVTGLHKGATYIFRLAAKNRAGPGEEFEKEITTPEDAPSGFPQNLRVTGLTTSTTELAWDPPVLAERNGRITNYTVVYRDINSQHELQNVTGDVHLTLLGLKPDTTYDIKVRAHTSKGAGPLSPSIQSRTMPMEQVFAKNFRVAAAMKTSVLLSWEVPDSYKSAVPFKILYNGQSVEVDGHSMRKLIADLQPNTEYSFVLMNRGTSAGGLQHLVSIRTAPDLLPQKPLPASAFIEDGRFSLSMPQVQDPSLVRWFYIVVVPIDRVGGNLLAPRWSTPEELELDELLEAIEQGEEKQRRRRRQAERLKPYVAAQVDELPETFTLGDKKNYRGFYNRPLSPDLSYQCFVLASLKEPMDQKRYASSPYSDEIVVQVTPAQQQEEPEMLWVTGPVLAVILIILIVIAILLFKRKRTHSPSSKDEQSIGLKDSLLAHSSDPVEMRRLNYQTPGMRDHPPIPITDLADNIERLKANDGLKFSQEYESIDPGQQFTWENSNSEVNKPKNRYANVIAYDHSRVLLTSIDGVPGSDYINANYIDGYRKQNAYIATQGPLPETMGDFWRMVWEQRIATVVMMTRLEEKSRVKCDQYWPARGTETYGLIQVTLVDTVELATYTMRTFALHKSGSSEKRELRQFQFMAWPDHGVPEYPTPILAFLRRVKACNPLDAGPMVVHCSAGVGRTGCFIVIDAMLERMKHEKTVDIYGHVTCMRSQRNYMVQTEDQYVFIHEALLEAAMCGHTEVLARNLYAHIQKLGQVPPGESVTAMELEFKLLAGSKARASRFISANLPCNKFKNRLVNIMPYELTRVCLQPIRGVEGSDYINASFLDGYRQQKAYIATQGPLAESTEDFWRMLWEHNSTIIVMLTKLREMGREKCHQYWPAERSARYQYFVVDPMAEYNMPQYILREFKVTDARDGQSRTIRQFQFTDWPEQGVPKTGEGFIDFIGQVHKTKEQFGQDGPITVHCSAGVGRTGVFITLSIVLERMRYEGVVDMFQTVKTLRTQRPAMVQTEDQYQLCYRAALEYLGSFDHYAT
How it was run: (§2)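 Recombinant enzymes: human PTP1B; human PTPα intracellular fragment with both PTPase domains, cleaved from GST fusion; LAR with both PTPase domains; VHR purified to homogeneity. pNPP hydrolysis at 30 °C, pH 7.0, 50 mM 3,3-dimethylglutarate, ionic strength 0.15 M (NaCl), 10% DMSO final. Quenched with 1 N NaOH, A405 read. Ki from eight pNPP levels (0.2–5 Km) at three inhibitor concentrations.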

[2] = molecular target: T1, Tyrosine-protein phosphatase non-receptor type 1 (Homo sapiens) (UniProt P18031); assay: Inhibitory activity against protein tyrosine phosphatases (PTP1B) (Kis=slope inhibitory constant)
T1 sequence (whole entry): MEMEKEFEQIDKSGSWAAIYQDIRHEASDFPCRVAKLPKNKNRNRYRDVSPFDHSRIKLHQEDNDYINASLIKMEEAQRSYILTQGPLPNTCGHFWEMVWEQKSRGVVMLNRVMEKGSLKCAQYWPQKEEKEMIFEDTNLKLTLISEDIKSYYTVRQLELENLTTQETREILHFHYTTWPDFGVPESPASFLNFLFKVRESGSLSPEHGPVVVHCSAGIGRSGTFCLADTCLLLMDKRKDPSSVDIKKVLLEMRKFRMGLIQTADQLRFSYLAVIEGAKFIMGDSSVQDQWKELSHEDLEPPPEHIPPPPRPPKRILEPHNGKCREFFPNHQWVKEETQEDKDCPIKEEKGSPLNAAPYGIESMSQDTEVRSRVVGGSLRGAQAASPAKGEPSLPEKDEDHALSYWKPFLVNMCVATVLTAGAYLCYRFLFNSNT
How it was run: (§3)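 Recombinant enzymes used: human PTP1B and LAR bearing both PTPase domains. Compounds were dissolved in DMSO, with 10% DMSO final in all reactions. Buffer was 50 mM 3,3-dimethylglutarate, pH 7.0, ionic strength 0.15 M set with NaCl, at 30 °C. Initial rates of pNPP hydrolysis were measured at eight substrate levels (0.2–5 Km) and three fixed inhibitor levels. Reactions were quenched with NaOH and read at A405 (ε 18 000 M⁻¹ cm⁻¹), correcting for non-enzymatic hydrolysis. Kis (slope) and Kii (intercept) were obtained from steady-state kinetics.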

[3] = molecular target: Dual specificity protein phosphatase 3 (Homo sapiens) (UniProt P51452); assay: Inhibitory activity against human recombinant vaccinia H1 related phosphatase (Dual specificity protein phosphatase 3); how it was run: as §2
Chain of Dual specificity protein phosphatase 3 (Homo sapiens) (P51452 whole entry, looked up): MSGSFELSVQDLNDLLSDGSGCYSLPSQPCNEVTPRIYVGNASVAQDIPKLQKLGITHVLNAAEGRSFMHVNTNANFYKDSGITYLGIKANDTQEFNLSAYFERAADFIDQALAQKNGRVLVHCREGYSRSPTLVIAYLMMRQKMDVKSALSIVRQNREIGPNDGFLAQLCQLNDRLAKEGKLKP

[4] = molecular target: Receptor-type tyrosine-protein phosphatase alpha (Homo sapiens) (UniProt P18433); assay: Inhibitory activity against protein tyrosine phosphatases alpha (PTP alpha); how it was run: as §2
Chain of Receptor-type tyrosine-protein phosphatase alpha (Homo sapiens) (P18433 20-802 limits assumed): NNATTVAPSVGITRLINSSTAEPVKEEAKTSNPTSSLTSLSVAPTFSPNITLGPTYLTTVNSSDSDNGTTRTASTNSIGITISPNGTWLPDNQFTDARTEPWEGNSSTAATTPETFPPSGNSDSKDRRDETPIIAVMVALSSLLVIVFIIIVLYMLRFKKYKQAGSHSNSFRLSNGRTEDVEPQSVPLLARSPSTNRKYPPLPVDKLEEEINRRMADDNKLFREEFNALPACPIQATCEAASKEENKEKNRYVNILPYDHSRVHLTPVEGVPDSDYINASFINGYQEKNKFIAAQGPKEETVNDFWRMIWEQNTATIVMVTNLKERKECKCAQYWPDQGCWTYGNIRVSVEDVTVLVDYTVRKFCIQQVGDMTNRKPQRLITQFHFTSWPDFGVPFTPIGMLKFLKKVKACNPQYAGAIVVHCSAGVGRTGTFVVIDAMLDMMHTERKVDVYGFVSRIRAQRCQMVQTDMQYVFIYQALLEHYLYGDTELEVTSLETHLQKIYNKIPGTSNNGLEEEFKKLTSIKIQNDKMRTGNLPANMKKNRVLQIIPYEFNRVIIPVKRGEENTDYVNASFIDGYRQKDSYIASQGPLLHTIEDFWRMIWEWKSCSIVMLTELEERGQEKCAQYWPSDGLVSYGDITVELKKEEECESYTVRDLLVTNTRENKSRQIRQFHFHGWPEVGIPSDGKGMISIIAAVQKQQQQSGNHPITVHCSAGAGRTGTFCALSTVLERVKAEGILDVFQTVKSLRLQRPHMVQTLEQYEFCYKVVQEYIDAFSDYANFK

[5] = molecular target: Receptor-type tyrosine-protein phosphatase F (Rattus norvegicus) (UniProt Q64604); assay: as §1; how it was run: as §3; remark: listed apart in the source
[6] = molecular target: T1, Tyrosine-protein phosphatase non-receptor type 1 (Homo sapiens); assay: Inhibitory activity against protein tyrosine phosphatases (PTP1B) (Kii=intercept inhibitory constant); how it was run: as §3
[7] = molecular target: T1, Tyrosine-protein phosphatase non-receptor type 1 (Homo sapiens); assay: Inhibitory activity against protein tyrosine phosphatases (PTP1B); no inhibition at 1 mM

Row | SMILES | Kis [1] | Kis [2] [µM] | Kis [3] [µM] | Kis [4] [µM] | Kii [5] [µM] | Kii [6] [µM] | NI [7]
1 | O=S(=O)(O)c1ccc2c3c(ccc2c1)CCCC3 | > 1000 µM | 240 | > 1000 | 410 |  |  | 
2 | O=C(/C=C/c1cccc([N+](=O)[O-])c1)c1c(O)nc2cc([N+](=O)[O-])ccc2c1-c1ccccc1 | > 100 µM | 54 | > 100 | > 100 |  |  | 
3 | Cc1ccc2c(c1)nc(S)n2CNc1ccc(C(=O)O)c(O)c1 |  | 750 |  |  |  |  | 
4 | C[C@]12CC[C@@H]3c4ccc(OS(=O)(=O)O)cc4CC[C@H]3[C@@H]1CCC2=O |  | 2100 |  |  |  |  | 
5 | O=C(CSc1nnc(Nc2ccc(F)cc2)s1)c1ccc(Cl)cc1 | 53 µM | 110 | > 100 | 57 | 92 | 131 | 
6 | C[C@]12CC[C@@H]3c4ccc(OS(=O)(=O)O)cc4CC[C@H]3[C@@H]1CC[C@@H]2O |  |  |  |  |  |  | no inhibition at 1 mM
7 | O=[N+]([O-])c1ccc(OS(=O)(=O)O)cc1 |  | 10000 |  |  |  |  | 
8 | O=C(O)c1ccc(Oc2ccc(C(=O)c3ccc4c(c3)C(=O)OC4=O)cc2)cc1 | > 1000 µM | 510 | > 1000 | > 1000 |  |  | 
9 | O=S(=O)(O)Oc1c2ccccc2c2ccc3c(OS(=O)(=O)O)c4ccccc4c4ccc1c2c34 | > 100 µM | 39 | > 100 | > 100 |  |  | 
10 | O=C(O)c1cc(NCn2c(S)nc3ccccc32)ccc1O | > 100 µM | 61 | > 100 | 180 |  |  | 
11 | O=C(O)c1ccccc1O |  | 19400 |  |  |  |  | 
12 | O=C1c2ccccc2-c2cc([N+](=O)[O-])cc3cccc1c23 | 68 µM and 57 µM | 21 | > 100 | > 100 |  |  | 
